# CHT block: inhibits the human high affinity choline transporter; Q9GZV3; CHT-expressing cells, membrane potential dye, choline response; active compounds read low; B-score at 10 µM; actives 0.86% (n = 310,000); AID 488975;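 active = B-score over 3 SD under the library average, and starting fluorescence ratio not unusually high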;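 note: choline stimulus applied at its EC90 after an EC20 pre-addition; B-score computed on integrated fluorescence ratio after choline addition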
# CHT PAM: allosteric activators of human choline transporter CHT; actives 0.49% (n = 310,000); CHT-expressing cells, membrane potential dye, choline EC20; active compounds read high; LV-AA mutant CHT in HEK293 cells; Q9GZV3; B-score at 10 µM;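 active = initial fluorescence not abnormally high and integrated response B-score, plate-corrected, over 3 SD above library mean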
# procasp7 counter: counter-screen: procaspase-7 (human) activation; recombinant procaspase-7, Ac-DEVD-pNA absorbance 405 nm; D23A/D198A/D206A triple mutant, cannot self-cleave; scale: DMSO 0, 5 µM enzyme 100; AID 463210; actives 0.093% (n = 330,000); activation, % at 8.5 µM; P55210;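 active = percent activation above the screen-wide mean plus 3 SD, cut at about 25% in these data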
# Target sequence (P55210 whole entry D23A/D198A/D206A): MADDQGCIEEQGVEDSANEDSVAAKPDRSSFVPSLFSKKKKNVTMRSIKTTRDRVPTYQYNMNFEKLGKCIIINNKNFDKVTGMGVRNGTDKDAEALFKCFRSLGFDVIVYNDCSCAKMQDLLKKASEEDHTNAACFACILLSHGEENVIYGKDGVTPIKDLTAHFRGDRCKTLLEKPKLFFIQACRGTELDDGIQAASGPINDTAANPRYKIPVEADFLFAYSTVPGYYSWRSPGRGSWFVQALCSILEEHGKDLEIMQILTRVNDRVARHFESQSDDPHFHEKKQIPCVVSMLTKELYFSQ
#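 System: Uncleavable procaspase-7 mutant enzyme; Amount: 2 µM procaspase-7 mutant as dispensed; Schedule: 1 h compound preincubation, 2 h substrate cleavage, 25 °C; Measured by: 405 nm absorbance of p-nitroaniline; Evaluation: percent activation from buffer-corrected 0–120 min absorbance change; Control set: low DMSO alone, high DMSO plus 5 µM PC-7.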
# procasp3 activ: activates human procaspase-3; activation, % at 8.5 µM; recombinant procaspase-3 D3A, Ac-DEVD-pNA absorbance 405 nm; AID 463141; actives 0.11% (n = 330,000); P42574;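 active = activation above the mean of all tested compounds plus 3 SD, cut at about 21% in these data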;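 note: 0% = DMSO alone and 100% = DMSO wells spiked with extra 5 µM PC-3 D3A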
# Target sequence (P42574 whole entry D9A/D28A/D175A): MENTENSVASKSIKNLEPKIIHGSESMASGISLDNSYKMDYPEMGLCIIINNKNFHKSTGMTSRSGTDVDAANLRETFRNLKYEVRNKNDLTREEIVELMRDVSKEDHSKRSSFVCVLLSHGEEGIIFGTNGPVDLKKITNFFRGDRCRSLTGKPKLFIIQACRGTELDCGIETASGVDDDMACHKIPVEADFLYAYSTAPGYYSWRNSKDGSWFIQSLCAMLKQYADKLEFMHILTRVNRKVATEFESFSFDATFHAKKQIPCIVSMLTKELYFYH
#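 Evaluation: percent activation relative to control range; Material: Procaspase-3 D3A mutant, all three cleavage aspartates alanine; Compound: single dose, 8.5 µM nominal compound, 0.8% DMSO; Replication: one well per compound; Signal: absorbance at 405 nm, 0 and 120 min; Schedule: 1 h preincubation plus 2 h reaction at 25 °C.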
# PC3 D3A act: activates human procaspase-3, dual activator counter-screen. AID 493114. shares compounds with procasp7 counter. recombinant PC-3 D3A, Ac-DEVD-pNA absorbance 405 nm; aspartates 9, 28, 175 changed to alanine; 100% = enzyme control. activation, % at 8.5 µM. 290 tested, under 10 active;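 active = mean percent activation across triplicates above a set limit taken from the earlier primary procaspase-3 screen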;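 note: 0% = DMSO wells and 100% = DMSO wells with 5 µM added PC-3 D3A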
# PC7 dual conf: procaspase-7 (human) activation, dual activator confirmation. shares compounds with procasp7 counter. activation, % at 8.5 µM. recombinant procaspase-7, Ac-DEVD-pNA absorbance 405 nm; D23A/D198A/D206A mutant that cannot self-cleave. 290 tested, under 10 active;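 active = mean activation above a set limit carried over from the earlier primary screen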;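 note: 0% = DMSO only and 100% = DMSO with added 5 µM PC-7 enzyme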
# Numbers without * were called inactive; i = inactive; . = no result given. Shown are actives, neighbours in structure and some others; about 1.3% of the full set was active somewhere.
SMILES,CHT block,CHT PAM,procasp7 counter,procasp3 activ,PC3 D3A act,PC7 dual conf
COc1ccc(OC)c(/C=C/C(=O)Nc2cccc(S(=O)(=O)NC3=NCCCCC3)c2)c1,.,.,85*,26*,1,0
CCOC(=O)c1ccc2nc(Nc3nc4ccc(F)cc4s3)sc2c1,i,i,31*,20,-27,-35
O=C1Nc2ccccc2O/C1=C\c1ccccc1Br,i,i,29*,36*,-20,-23
Cc1ccn2cc(CCNS(=O)(=O)c3ccc4ccccc4c3)nc2c1,i,i,-8,0,.,.
Cc1nc(N2CCN(C)CC2)c2sc(=S)n(-c3ccccc3)c2n1,i,i,11,6,.,.
CCOc1ccccc1N=Cc1c(O)c2ccccc2oc1=O,i,i,35*,21,-30,-34
COC(=O)c1cc(C)nc2c1C(=O)C(=O)C=C2N1CCOCC1,i,i,-4,-6,.,.
Cc1ccc2nc(CCc3ccc(N)cc3)[nH]c2c1,i,i,-10,-10,.,.
Cc1ccc(NC(=O)Cc2nc(CN(C)CC(=O)Nc3ccc(C)cc3)cs2)cc1,.,.,0,3,.,.
O=C(Cc1cc(=O)oc2cc(O)ccc12)NC(Cc1ccc(Cl)cc1)C(=O)O (stereo not given),i,i,27*,20,-30,-36
Cc1ccc2cc(S(=O)(=O)NCCCN3CCOCC3)ccc2c1,i,i,-5,-5,.,.
CN(C)/C=C1\C(=O)ON=C1c1ccccc1,i,i,-10,-10,.,.
COc1cccc(NC(=O)c2ccnc(N3CCC(C(=O)NCc4cc(OC)ccc4OC)CC3)c2)c1,i,i,33*,3,6,9
CC(=O)c1ccc(Nc2c3c(c(C#N)c4nc5ccccc5n24)CCC3)cc1,i,i,-5,10,.,.
Cn1c(SCC(=O)NCC2COc3ccccc3O2)nnc1C(F)(F)F (stereo not given),.,.,14,13,.,.
CCOC(=O)C1CCN(C(=O)CN(c2ccc3c(c2)OCCO3)S(=O)(=O)c2ccccc2)CC1,i,i,-2,6,.,.
Cc1cccc(-c2cc3nc(-c4ccccc4)cc(N4CCC5(CC4)OCCO5)n3n2)c1,i,i,30*,17,-28,-34
O=C(NC(=S)Nc1ccc2[nH]c(=O)[nH]c2c1)c1cccc(F)c1,i,i,-13,1,.,.
Cn1cc(CN2CCC(n3nccc3NC(=O)C3CCCC3)CC2)cn1,i,i,.,.,.,.
CCOC(=O)c1sc(=N)n(-c2ccc(OC)cc2)c1C,i,i,-7,12,.,.
CC1=CC(C)(C)N(S(=O)(=O)c2ccc(C)cc2)c2cc(C)ccc21,i,i,10,0,.,.
Cc1ccc(Cn2cccc(-c3nc4ccccc4s3)c2=O)cc1,i,i,43*,11,-29,-34
CCOC(=O)c1c(C)[nH]c(C)c1S(=O)(=O)NCC1CCN(Cc2ccccc2OC)CC1,i,i,11,5,.,.
NC(=O)c1nsc(C(=O)N(c2ccccc2)C(C(=O)NCc2ccc(F)cc2)c2ccc(O)cc2)c1N (stereo not given),i,i,157*,-76,-30,-36
O=C(CN1C(=O)C2CCCCC2C1=O)OCC(=O)c1ccc(F)cc1 (stereo not given),.,.,1,-6,.,.
SMILES,CHT block,CHT PAM,procasp7 counter,procasp3 activ,PC3 D3A act,PC7 dual conf
Cc1cccc2nc(CNC(=O)CC3C(=O)NCCN3Cc3cccc(F)c3)cn12 (stereo not given),i,i,-7,0,.,.
COc1ccc(S(=O)(=O)N2CCC(C(=O)NC3CC3)CC2)cc1OC,i,i,6,3,.,.
COc1ccc(Cl)cc1N=Cc1c(O)c2ccccc2oc1=O,i,i,42*,19,-5,-4
C=CCNC(=S)N1CCN(c2ncc3c(=O)c(C(=O)O)cn(CC)c3n2)CC1,i,i,-3,7,.,.
COc1ccc(-c2cc(C(F)F)n3ncc(C(=O)N4CCc5ccccc5C4)c3n2)cc1,i,i,26*,5,-30,-36
COc1ccccc1N1CCN(Cc2nc(-c3ccc(F)cc3)oc2C)CC1,i,i,12,9,.,.
COc1cccc(C=NCC(C)N=Cc2cccc(OC)c2O)c1O (stereo not given),i,i,82*,7,-1,-1
Cc1ccc2nc(-c3ccc(NC(=O)C(C)Sc4nncs4)cc3)sc2c1 (stereo not given),i,i,30*,3,2,-2
CCc1cc2c3c(c(=O)oc2cc1O)CCCC3,i,i,26*,28*,-29,-36
Cc1cccc(S(=O)(=O)Nc2ccc(-c3nc4ccc(C)cc4s3)cc2)c1,i,i,43*,23*,-27,-32
Cc1ccc(CNCCCSc2ncccn2)cc1,i,i,3,11,.,.
CN(Cc1ccc(Cl)s1)C(=O)CSc1nnc(C2CC2)n1C1CC1,.,.,9,10,.,.
CC(C)c1ccc(N=Cc2c(O)c3ccccc3oc2=O)cc1,i,i,30*,22*,-29,-34
O=C(c1cccc(Cl)c1)N1CCN(c2ccccn2)CC1,i,i,1,-8,.,.
COc1ccccc1NC(=O)Nc1cccc(NC(C)=O)c1,i,i,74*,2,2,0
CC1CCC(C(C)C)C(OC(=O)COC(=O)c2cc(O)ccc2N)C1 (stereo not given),i,i,50*,41*,-30,-35
COC(=O)C1=C(C)NC(C)=C(C(=O)OC)C1C(=O)OCCN1C(=O)c2ccccc2C1=O,i,i,44*,-13,2,0
Cc1cccc2cc3c(NC(=O)C(C)(C)C)nn(CC(C)C)c3nc12,i,i,35*,36*,-29,-36
COc1ccc(C2CC(c3ccccc3)=NN2c2ccc(S(N)(=O)=O)cc2)cc1OC (stereo not given),i,i,26*,10,-29,-36
CCN(CC)CCN(Cc1cc2cc(C)cc(C)c2[nH]c1=O)C(=S)NCc1ccco1,i,i,-1,15,.,.
CC(C)OC(=O)CC(=O)CSc1nc2c(cc1C#N)CCCCC2,i,i,37*,18,-20,-21

# Bioassay records deposited in PubChem BioAssay by several laboratories.
